Published values collected from several papers.
Protocols differ between the studies behind these lines.
Cell line: MRC5
Effect on: cell growth or viability

| SMILES | method | tested at | time | measurement | result |
| --- | --- | --- | --- | --- | --- |
| CCCCN1C[C@H]2CC[C@@H]3[C@](C)(COC(C)=O)[C@H](OC(C)=O)CC[C@@]3(C)[C@@H]2C[C@@H]1C1=CCOC1=O | ATP luminescence | 25 µM | 72 h | cell death | -6% |
| Cc1cn([C@@H]2C[C@H](O)[C@@H](CNC(=O)Nc3ccc(N4CCCCC4)cc3)O2)c(=O)[nH]c1=O |  |  |  | CC50 | > 50 µM |
| COC(=O)N[C@H](C(=O)N1CCC[C@H]1c1nc(-c2ccc(-c3ccc(-c4c[nH]c([C@@H]5CCCN5C(=O)[C@@H](NC(=O)OC)C(C)C)n4)cc3)cc2)c[nH]1)C(C)C |  |  | 5 days | CC50 | 29 µM |
| CC(C)=CCC/C(C)=C/COc1ccc2ccc(=O)oc2c1 | MTT |  | 24 h | IC50 | 68.9 µM |
| O=C(C=C[c-]1cccc1)c1ccc[nH]1.[Fe+2].c1cc[cH-]c1 | MTT | 100 µM |  | viability | ~100% |
| Cc1cn([C@@H]2C[C@H](O)[C@@H](CNC(=O)Nc3ccc(OCc4ccccc4)cc3)O2)c(=O)[nH]c1=O |  |  |  | CC50 | > 50 µM |
| COc1ccc(CN2C[C@H]3CC[C@@H]4[C@]5(C)COC(C)(C)O[C@@H]5CC[C@@]4(C)[C@@H]3C[C@@H]2C2=CCOC2=O)cc1 | ATP luminescence | 25 µM | 72 h | cell death | 5.1% |
| COc1c2ccoc2c(OCC=C(C)C)c2oc(=O)ccc12 | MTT |  | 24 h | IC50 | > 100 µM |
